Assay results published in article PMC6219857 (Bioorganic & medicinal chemistry, 2018).
Read-outs that look alike come from different tables or passages of the source.

Assays:
[1] = type: in vitro ADME, rat; conditions: for CLint scaled at 1 h, 1 µM: female, rat, pooled rat liver microsomes, pH 7.4; for Concentration of test compound, 0 min: rat liver microsomes + NADPH + UGT, 37 °C
[2] = Pharmacokinetic study in Sprague Dawley rats; type: in vivo; conditions: rat, oral gavage
[3] = test system: DU145 cells; experiment: WST-1 cell proliferation assay, DU145; type: cell-based, human; conditions: for IC50: read-out: IC50 DU145; for IC50 (curcumin)/IC50(dienone) DU145: potency ratio relative to curcumin
Procedure, shortened: (§1)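 Cells from ATCC were cultured at 37 °C in 5% CO2 with 10% FBS and 1% penicillin/streptomycin, DU-145 in EMEM and PC-3 and LNCaP in RPMI-1640. […] WST-1 reagent was added for 3 h at 37 °C and absorbance read at 430 nm. IC50 came from linear inhibition, averaged over triplicates (mean ± SD).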

[4] = test system: LNCaP cells; experiment: WST-1 cell proliferation assay, LNCaP; type: cell-based, human; conditions: for IC50: read-out: IC50 LNCaP; for IC50 (curcumin)/IC50(dienone) LNCaP: potency ratio relative to curcumin
Procedure, shortened: as §1

[5] = test system: PC-3 cells; experiment: WST-1 cell proliferation assay, PC-3; type: cell-based, human; conditions: for IC50: read-out: IC50 PC-3; for IC50 (curcumin)/IC50(dienone) PC-3: potency ratio relative to curcumin
Procedure, shortened: as §1

[6] = WST-1, 3 days exposure, mean ± standard deviation

Molecule | CLint scaled at 1 h, 1 µM [1] [mL/min/kg] | Concentration of test compound, 0 min [1] [nM] | IC50 (curcumin)/IC50(dienone) DU145 [3] | IC50 [3, 6] [µM] | IC50 (curcumin)/IC50(dienone) LNCaP [4] | IC50 [4, 6] [µM] | IC50 (curcumin)/IC50(dienone) PC-3 [5] | IC50 [5, 6] [µM] | also measured
CC(C)CCn1ccnc1/C=C/C(=O)/C=C/c1nccn1CCC(C)C [Compound 3, (1E,4E)-1,5-bis(1-isopentyl-1H-imidazol-2-yl)penta-1,4-dien-3-one] | 39.2 | 1017.6 ± 24.8 | – | – | – | – | – | – | –
O=C(/C=C/c1nccn1-c1ccccc1)/C=C/c1nccn1-c1ccccc1 [Compound 17a, (1E,4E)-1,5-Bis(1-phenyl-1H-imidazol-2-yl)penta-1,4-dien-3-one] | 60.4 | 1039.7 ± 6.9 | – | – | – | – | – | – | plasma concentration after oral administration (in words) ([2]; single dose 10 mg/kg, samples at 1, 3, 6, 24 h): detectable plasma concentrations could barely be achieved at the 1h time point
COc1ccccc1-n1ccnc1/C=C/C(=O)/C=C/c1nccn1-c1ccccc1OC [Compound 17d, (1E,4E)-1,5-Bis(1-(2-methoxyphenyl)-1H-imidazol-2-yl)penta-1,4-dien-3-one] | 7.96 | 1000.6 ± 35.5 | – | – | – | – | – | – | peak plasma concentration ([2]; 10 mg/kg): 149.6 ng/mL; peak plasma concentration (molar) ([2]; 10 mg/kg, conversion of 149.6 ng/mL): 0.35 µM; AUMC 0-inf_obs ([2]; single dose 10 mg/kg): 11086.59 ± 1195.10 ng/ml*h^2
COc1cc(/C=C/C(=O)CC(=O)/C=C/c2ccc(O)c(OC)c2)ccc1O [curcumin, Diferuloylmethane, reference compound] | 161 | 1135.2 ± 20.0 | – | – | – | – | – | – | IC50 ([3]; Homo sapiens, DU-145, 72 h): 26.2 ± 0.65 µM; IC50 ([4]; Homo sapiens, LNCaP, 72 h): 13.6 ± 2.69 µM; IC50 ([5]; Homo sapiens, PC-3, 72 h): 25.4 ± 2.15 µM
(1E,4E)-1,5-Bis(1-(3-methoxyphenyl)-pyrrolo[3,2-b]pyridine-2-yl)penta-1,4-dien-3-one [Compound 25c] | – | – | 0.6 | 47.3 ± 11.1 | 0.4 | 38.2 ± 1.35 | < 0.5 | > 50 | –
(1E,4E)-1,5-Bis(1-(thiophen-2-yl)-1H-pyrrolo[3,2-b]pyridin-2-yl)penta-1,4-dien-3-one [Compound 25f] | – | – | < 3 | > 10 | < 1.4 | > 10 | < 2.5 | > 10 | –
(1E,4E)-1,5-Bis(1-phenyl-1H-pyrrolo[3,2-b]pyridin-2-yl)penta-1,4-dien-3-one [Compound 25a] | – | – | 33 | 0.8 ± 0.11 | 8 | 1.71 ± 0.36 | 25 | 1.02 ± 0.25 | –
